Source: ChEMBL document CHEMBL4513216, “Probing the Open Global Health Chemical Diversity Library for Multistage-Active Starting Points for Next-Generation Antimalarials” (ACS Infect Dis, 2020)

Assay: Toxicity liver stage against HepG2, at 10uM
Assay type: cell-based
Design: test concentration 10 uM, cell line HepG2-A16-CD81EGFP
Details: human, HepG2-A16-CD81EGFP cells; read-out: INHIBITION
Summary of the method: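 Uninfected HepG2-A16-CD81EGFP cells, 3 × 10^3 per well, 1536-well, plated on prespotted compound at 10 μM final, parasite-free screening media added to match infected plates; puromycin 10 μM positive, DMSO 0.5% negative; run in parallel with 48 h PbLuc assay at 37 °C, 5% CO2; viability by CellTiter-Glo luminescence, normalized to controls.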

| Compound | cytotoxicity at 10 µM [%] |
| --- | --- |
| CCn1nc(Br)nc1Sc1ccccc1NC(C)=O | -6.17 |
| CCc1nccn1CC(=O)Nc1cccc(N2CCCC2)c1 | 17.1 |
| COc1cccc2c1OCC(CNC(=O)CNC(N)=O)C2 (stereo not given) | -2.93 |
| CCn1cc(Br)c(C(=O)NCc2cccnc2)n1 | -10.1 |
| CCn1c(N)nc2cc(C(=O)NCCc3ccncc3)cnc21 | 1.22 |
| O=C(Cc1ccco1)N1CCC2(CCOCC2COCC2CC2)CC1 (stereo not given) | 4.65 |
| CCC(=O)N1CCC(c2nc(C)c3c(n2)N(C)CCC3)CC1 | 4.26 |
| COc1cccc2ccc(N3CCC(O)(c4ccc(C)cn4)CC3)nc12 | -0.942 |
| Cc1cc(N(C)Cc2c(C)noc2C)n2nc(C)c(C)c2n1 | 5.44 |
| Cc1ncc(CC(=O)N2CCC(N3C[C@@H](C)O[C@@H](C)C3)CC2)c(=O)[nH]1 | 3.26 |
| CCN(CCSc1ccccc1)C(=O)c1cn(C2CCC(N)CC2)nn1 (stereo not given) | -2.93 |
| Cc1noc(C)c1CC(=O)OCC(=O)N1CCc2sccc2C1 | -0.361 |
| COCC1CN(CCOc2ccc(Cl)cc2)Cc2c1cnn2C (stereo not given) | -102 |
| COc1ccccc1S(=O)(=O)N1CCN(C)[C@@H]2CS(=O)(=O)C[C@@H]21 | 19.3 |
| Cc1nc(O)c2nnn(C[C@H]3CCCN3C(=O)C3CCCC3)c2n1 | -26.9 |
| c1coc(CN2CCn3c(CN4CCOCC4)nnc3C2)c1 | 9.1 |
| Fc1cccc(Oc2nccnc2C2CCN(C3CCOCC3)CC2)c1 | 6.62 |
| CN(C(=O)C1CCCCC1)[C@@H]1CCC[C@@H](N2CCOCC2)[C@@H]1O | -6.33 |
| CC1CCCN(c2ccc(C(N)=O)cc2NC(=O)CC2=CCNCC2)C1 (stereo not given) | -46.3 |
| Cc1ccccc1CN(CCN(C)C)Cc1ncc[nH]1 | -7.11 |
| COCCN1C(=O)[C@]2(CC[C@@H]3CN(Cc4ccccc4F)C[C@@H]32)N=C1C | -0.0957 |
| CCC(=O)NCc1ccccc1Cn1ccnc1 | -1.21 |

| Compound | cytotoxicity at 10 µM [%] |
| --- | --- |
| COc1ccc(OCCN2CCN(Cc3nccn3C)CC2)cc1 | -6.25 |
| Cc1ccccc1CN1CCCN(C(=O)c2ccn(C)c(=O)c2)CC1 | 1.62 |
| Cc1cc(Cn2cc(C#N)c(=O)c3ccccc32)no1 | 5.76 |
| CCOc1cccnc1C(=O)N1CCC(c2ccccc2OC)C1 (stereo not given) | 7.71 |
| CNc1ccc(CC2CCCN(C(=O)c3cnccn3)C2)nn1 (stereo not given) | -9.27 |
| CC(=O)Nc1cccc(OCCNC(=O)N(C)Cc2ccccc2)c1 | -13.2 |
| CC(C)Oc1cc(N2CCCC(O)C2)nc(N)n1 (stereo not given) | -0.796 |
| Cc1cccc(NS(=O)(=O)c2ccc(C#N)nc2)c1C#N | 0.0489 |
| CC(C)Cn1cc2nc(N3CCC(O)CC3)[nH]cc-2c1=O | 5.92 |
| Cc1cnc2c(S(=O)(=O)NCC3CCN(C4CC4)C3)cccc2c1 (stereo not given) | -6.36 |
| CCc1cnc(N)nc1N(C)CCc1cnn(C)c1 | 55.9 |
| Cc1ccc(F)c(NCc2ccc(C(=O)N(C)C)[nH]2)c1 | 4.96 |
| COCCN1CC[C@]2(CN(C(=O)c3cccs3)C[C@H]2C)C1=O | 3.47 |
| Cc1cc(CN[C@@H](C)C(N)=O)c(C)s1 | -6.55 |
| Cc1nc2c(Nc3ccc(C#N)cc3)nc(N)nc2n1C | 1.88 |
| Cc1ccc(CN(Cc2cc(=O)n3cccc(C)c3n2)C(C)C)o1 | 7.65 |
| Cc1noc(C)c1CN1CCC(NC(=O)OC(C)(C)C)CC1 | 6.27 |
| Cc1ccc(S(C)(=O)=O)cc1C(=O)N1CCCC(n2cncn2)C1 (stereo not given) | -8.21 |
| Cc1cc(N2CCN3CCCCC3C2)n2nc(C)c(C)c2n1 (stereo not given) | -10.4 |
| Cc1ccccc1[C@@H]1CN(CCCS(=O)(=O)N(C)C)C[C@H]1C(=O)O | -5.51 |
| CCOCCC(=O)N(CCC#N)c1ccc(C)c(C)c1 | 4.06 |
| COCCN1CCC(CNc2cnc3ccccc3n2)CC1 | -46.6 |

| Compound | cytotoxicity at 10 µM [%] |
| --- | --- |
| CCCc1nc(C)cc(N2CCC3(CCC(=O)N(CC4CC4)C3)CC2)n1 | 14.9 |
| CCC(C)NS(=O)(=O)Cc1cccc(NC(=O)c2cc[nH]c2C)c1 (stereo not given) | 3.77 |
| Cc1cnn(CC2CN(Cc3nc(-c4ccccn4)no3)CCO2)c1 (stereo not given) | -22.6 |
| CC(C(=O)N(C)Cc1ccc(Br)o1)n1cncn1 (stereo not given) | 5.87 |
| CC(CS(C)(=O)=O)N(C(=O)CCc1ccsc1)C1CC1 (stereo not given) | 1.97 |
| N#Cc1c(F)cccc1N1CCC(C(=O)Nc2nccs2)CC1 | 0.329 |
| CCn1nc(C(=O)N2CCNCC2C(=O)Nc2ccc(C)nc2)cc1C (stereo not given) | 10.2 |
| NC(=O)CNC(=O)c1ccc(CNCc2ccc(Cl)cc2Cl)cc1 | -41.5 |
| CC(C)C(=O)NCCCNC(=O)Nc1cc(-c2ccccc2)ns1 | 20.3 |
| COCc1noc(C2(c3ccc(F)cc3)CC2)n1 | -2.93 |
| O=C(c1ccncc1)N1CCCn2c(CN3CCCCC3)nnc2C1 | -5.77 |
| Cn1cc(CN2CCO[C@@H]3CN(Cc4ccoc4)C[C@@H]3C2)cn1 | 2.14 |
| Cc1ccc2nc(C)c(C)c(C(=O)NCCCn3cnnc3)c2c1 | -2.89 |
| Cn1ccnc1C(=O)NC[C@@H]1OC[C@H]2CN(S(C)(=O)=O)CC[C@H]21 | -99.3 |
| CC(C)C(=O)N1CCC2(CC1)NC(=O)[C@H]1CN(Cc3cccnc3)C[C@H]12 | -0.331 |
| CC(C)N(Cc1ccccn1)S(=O)(=O)N1CCCC1c1ccco1 (stereo not given) | -3.92 |
| CCNC(=O)[C@@H]1CCCN1[C@@H](C(=O)NC)c1ccccc1 | 7.77 |
| Cc1cnc(NC(=O)N2CCC(N3CCCCC3=O)CC2)s1 | -0.772 |
| CCCN1C(=O)CC(N2CCN(c3ccc(F)cc3)CC2)C1=O (stereo not given) | -3.03 |
| Cc1cnn(C2CCCN(C(=O)c3cc[nH]n3)C2)c1 (stereo not given) | -18.3 |
| Cc1cnn(CCNCc2c(C)nn(C)c2Cl)c1 | -15.3 |
| CC(C)CNC(=O)CCN1C(=O)CCc2cc(F)ccc21 | 8.17 |

| Compound | cytotoxicity at 10 µM [%] |
| --- | --- |
| Cc1cccc(N2CC[C@@H]3CN(Cc4csc(C)n4)CCO[C@@H]3C2)n1 | -4.51 |
| CNC(=O)[C@@]12CCC3(CCN(S(=O)(=O)C4CC4)CC3)[C@@H]1CN(C(C)=O)C2 | -0.201 |
| CCC(=O)N1CCCCC1c1nc(O)c2c(n1)CN(C(C)=O)CC2 (stereo not given) | 0.525 |
| CN(C)C(=O)N1CCN(c2cc(N3CCCC3CO)ncn2)CC1 (stereo not given) | -1.81 |
| Cc1nc(NCc2coc(-c3ccccc3)n2)cc(C2CCNCC2)n1 | 7.94 |
| O=C1N(Cc2ccc(F)cc2)CCCC12CCN(C1CCSCC1)C2 (stereo not given) | 1.77 |
| CNC(=O)N1CCc2cc(C(=O)N(C)C)c(NCC3CC3)nc2CC1 | -0.395 |
| Cc1cc(CN2CCC(c3ccnn3CCO)CC2)no1 | -11.2 |
| COc1ccc(OC)c(NC(=O)N2CCCC2c2ccco2)c1 (stereo not given) | -6.57 |
| CN1CCOC(CN(C(=O)COc2ccccc2)c2nccs2)C1 (stereo not given) | -8.18 |
| CN(C)c1cc(C2CCCN(C(=O)c3noc4c3CCCC4)C2)ccn1 (stereo not given) | -12.3 |
| CCN(C(=O)CCOC)C(c1ccc(Cl)cc1)c1ccccn1 (stereo not given) | 1.88 |
| CC(=O)N1C[C@H]2CNC[C@@]2(C(=O)NCCCOc2cccnc2)C1 | -7.52 |
| OC1CCN(C2CCN(Cc3cnc(-c4cccs4)nc3)CC2)CC1 | -9.77 |
| COCCN1CCC(CN(C)c2nc3c(s2)c(C)nn3C)C1 (stereo not given) | -4.36 |
| Cc1nnc(C2CCN(c3ncccn3)CC2)o1 | 10.8 |
| Cc1cccc(CN2CCOC3(CCCN(CC(=O)N(C)C)C3)C2)n1 (stereo not given) | -106 |
| Cc1cc2nc(SCC(=O)N3CCCC3)n(C)c(=O)c2[nH]1 | 11.1 |
| O=C1N(c2cccnc2)CCC12CCCN(Cc1ccco1)C2 (stereo not given) | -5.79 |
| O=C(N[C@H]1CN(c2ccncc2)C[C@@H]1C1CC1)C1CCOCC1 | -11.8 |
| CC(C)(C)c1c[nH]c([C@@H]2COCCN2C2CCOCC2)n1 | -5.8 |
| COCc1cc(CN(C)C(=O)CCC(=O)Nc2cc(C)ccc2F)n[nH]1 | -14.5 |

| Compound | cytotoxicity at 10 µM [%] |
| --- | --- |
| O=C(NC1CC1)c1nc(COc2ccc3c(c2)OCO3)no1 | 3.97 |
| CCNc1ccnc(-c2ccnc3c2ccn3C)n1 | 11.2 |
| CCCC(=O)N1CCCN(C(=O)c2oc(C)nc2C)CC1 | -3.92 |
| COc1ccc(NC(=O)NC(C)c2nc[nH]n2)cc1Cl (stereo not given) | 0.0264 |
| Cc1ccccc1CN(Cc1ccncc1)CC(C)C | 11.9 |
| CNc1cc(C2CN(Cc3scnc3C)CCO2)nc(C)n1 (stereo not given) | -24.7 |
| CC(Nc1cccc(Oc2ccc(C#N)cn2)c1)C(=O)NC1CC1 (stereo not given) | 12.8 |
| CC(C)(C)OC(=O)N1CCN(C(=O)c2cnn3c2OCCC3)CC1 | -2 |
| Cc1cc(F)ccc1CN1CCCC(O)(CN2CCCC2)C1 (stereo not given) | -5.19 |
| CS(=O)(=O)c1ccc(NC(=O)NCc2ccc(F)cc2)cn1 | 15.4 |
| c1cnnc(N2CCCC2CNCc2cc[nH]n2)c1 (stereo not given) | -0.807 |
| CC(=O)CN1CCC2(CC1)c1ccccc1[C@@H](N1CCSCC1)[C@@H]2O | -27.1 |
| CN(C)c1ncc(-c2cc(C(=O)O)n(CC3CC3)c2)cn1 | -9.23 |
| O=C(COCc1ccco1)Nc1cc(C(F)(F)F)c[nH]c1=O | -2.57 |
| Cc1nn(CCC#N)c(C)c1CCC(=O)N(C)Cc1ccsc1 | -3.57 |
| Cc1cnc(N2CCC3(CCCN3C(=O)c3ccco3)CC2)nc1 | 6.71 |
| CN(C)C(C(=O)N1CC(Oc2ccccc2F)C1)c1ccccc1F (stereo not given) | -0.598 |
| CN(CCO)CC1COCCN1C(=O)C1CCCCC1 (stereo not given) | -4.52 |
| N#Cc1ccccc1N1CCCN(C(=O)CCc2cccs2)CC1 | -1.27 |
| CN1CCN([C@H]2CCN(C(=O)c3nn(C)cc3Cl)C[C@H]2CCCO)CC1 | -2.86 |
| CC(C)(C)c1nnc(CN2CCCC2Cn2cncn2)o1 (stereo not given) | -4.04 |
| CC(C)Oc1cccc(CNC(=O)N2CCC(N3CC=CC3)C2)c1 (stereo not given) | 0.477 |
